MLL AF4-AF9 inh: MLL-AF4/AF9 protein interaction inhibition. inhibition, % at 10 µM. 350,000 compounds, 0.47% hits. AlphaScreen, biotin-AF4 peptide binding to FLAG-AF9. AID 651704;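 active means every replicate reaching a set inhibition limit, whatever the replicate mean, cut at about 25% in these data; inconclusive means mean inhibition reaches that limit but some replicates miss it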
RAD52 inh: RAD52 (human) annealing inhibition | P43351 | recombinant RAD52 DNA annealing, FRET fluorescence | inhibition, % at 18.7 µM | 360,000 compounds, 0.46% hits | AID 651710;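 active means every replicate showing at least 50% inhibition; inconclusive means mean inhibition at least 50% but not in every replicate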
S100A4 inh HTS: blocks human S100A4 binding to myosin IIA peptide. S100A4/TAMRA-MyoIIA peptide fluorescence polarization. 360,000 compounds, 0.14% hits. AID 652163. P26447. inhibition, % at 10.7 µM;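 active means mean inhibition of at least 70% across replicates, with every replicate also reaching that level; inconclusive means mean inhibition reaches 70% but some replicates fall short; inactive means mean inhibition below 70%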
Target sequence (P26447 whole entry, looked up): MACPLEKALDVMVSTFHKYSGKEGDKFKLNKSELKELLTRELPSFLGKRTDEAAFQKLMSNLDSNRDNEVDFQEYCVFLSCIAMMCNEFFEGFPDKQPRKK
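Test system: S100A4 monomer protein; Medium: HEPES pH 7.2 with CaCl2, KCl, NaCl, DTT, Triton; Probe or stimulus: TAMRA-labelled myosin IIA heavy-chain peptide probe, 5 nM; Doses: one dose per compound; Times: polarization read 5 min after assay mix addition, stable 5–60 min; Benchmarks: neutral control DMSO, positive control TFP.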
RAD54 inh: blocks human RAD54 Holliday junction branch migration; Q92698; FAM/BHQ fluorescence; inhibition, % at 10.4 µM; 360,000 compounds, 0.14% hits; AID 602329;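 active means mean normalized replicate activity at least 40 and at least half of replicates scoring 40 or more; inconclusive means only one of the two criteria met; inactive means mean below 40 and under half of replicates reaching 40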;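 further: inhibitors cause a drop in the FAM fluorescence signal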
dFosB act: enhances mouse delta FosB homodimer DNA binding; purified delta FosB, TAMRA-CDK5 oligo fluorescence polarization; percent of positive-control signal above neutral wells; activation, % at 25 µM; 340,000 compounds, 0.99% hits;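 active means mean activation above about 17%, with every replicate also reaching it, limit read from the data, passing the limit was not always enough; inconclusive means only one of the two conditions met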
Target sequence (P13346 whole entry, looked up): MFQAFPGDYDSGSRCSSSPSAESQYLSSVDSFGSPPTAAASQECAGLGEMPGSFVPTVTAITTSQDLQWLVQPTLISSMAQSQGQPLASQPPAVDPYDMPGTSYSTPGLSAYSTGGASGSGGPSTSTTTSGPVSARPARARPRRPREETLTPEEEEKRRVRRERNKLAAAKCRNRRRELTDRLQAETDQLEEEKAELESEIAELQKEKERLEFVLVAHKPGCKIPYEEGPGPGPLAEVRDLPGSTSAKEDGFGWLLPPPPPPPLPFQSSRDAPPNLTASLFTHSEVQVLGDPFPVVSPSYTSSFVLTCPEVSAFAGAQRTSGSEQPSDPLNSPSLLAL
Each line names hits and unclear results; the compound was inactive in the other large screens; ! = a repeat was not active. A selection: hits, their analogues and other compounds. The true share with any hit is near 1.5%.

C[C@H](CO)N1C[C@H](C)[C@H](CN(C)CC2CC2)Oc2cc(/C=C/c3ccccc3)ccc2S1(=O)=O	MLL AF4-AF9 inh 25.7 (no result: dFosB act)
O=C1[C@@H]2[C@@H](CC(COc3ccccc3)=C3[C@@H](c4ccccc4)OB(O)C[C@@H]32)C(=O)N1Cc1ccccc1	none (no result: RAD54 inh, dFosB act)
C#CCOCCOCCOCCNc1nc(N2CCN(C(=O)CCCCCCCCCCNC(=O)Cn3cc(CCCCCN)nn3)CC2)nc(N2CCN(C(=O)CCCCCCCCCCNC(=O)[C@@H](CCC(=O)O)n3cc(CCCCCN)nn3)CC2)n1	none (no result: MLL AF4-AF9 inh, RAD52 inh, S100A4 inh HTS)
CCOc1ccc2c(c1)C(NC(C)=O)C(=O)N2CCN1CCOCC1 (stereo unspecified)	MLL AF4-AF9 inh 25
NC(N)=NS(=O)(=O)c1ccc(NC(=S)NC(=O)/C=C/c2cccs2)cc1	dFosB act 62 (no result: RAD54 inh)
CCN(CC)C(=O)Cn1c(=O)n(CCCCCC(=O)Nc2ccccc2)c(=O)c2sccc21	none (no result: RAD54 inh)
CC(C)NC(=O)N(C)C[C@@H]1OCCCC[C@@H](C)Oc2ccc(NS(=O)(=O)c3cn(C)cn3)cc2C(=O)N([C@H](C)CO)C[C@H]1C	none (no result: dFosB act)
COc1ccc(CNC(=O)c2ccc(N3CCOCC3)c([N+](=O)[O-])c2)cc1	none (no result: RAD54 inh)
O=C(COC(=O)CNC(=O)c1sc2ccccc2c1Cl)Nc1cc(Cl)cc(Cl)c1	dFosB act 167.0 (no result: RAD54 inh)
COc1ccc(Nc2ccc(Cl)nn2)cc1	MLL AF4-AF9 inh 43
C[C@H](CO)N1C[C@H](C)[C@H](CN(C)C)Oc2cc(C#Cc3cccnc3)ccc2S1(=O)=O	none (no result: dFosB act)
COc1cccc(-c2cnc3c(NC=O)cc(-c4ccc(N5CCN(C)CC5)cc4)cn23)c1	MLL AF4-AF9 inh 35 (no result: dFosB act)
Cc1n[nH]c(C)c1Sc1ccccc1N=Cc1cc(Cl)cc([N+](=O)[O-])c1O	dFosB act 51 (no result: MLL AF4-AF9 inh, RAD52 inh, S100A4 inh HTS)
Cc1csc2nc(SCC(=O)Nc3ccccc3F)[nH]c(=O)c12	dFosB act 24
COc1ccc(C(CCN2CCCC2)c2c(OC)cc(OC)c3c(-c4ccccc4)cc(=O)oc23)cc1 (stereo unspecified)	dFosB act inconclusive
CCc1ccc(C2c3[nH]c4ccccc4c3CCN2C(=O)CNC(N)=O)cc1 (stereo unspecified)	none (no result: RAD54 inh)
C[C@H](CO)N1C[C@H](C)[C@@H](CN(C)Cc2ccc(C(F)(F)F)cc2)Oc2c(NC(=O)CCCCCC(=O)Nc3ccccc3N)cccc2C1=O	S100A4 inh HTS inconclusive (no result: RAD54 inh, dFosB act)
C[C@H](CO)N1C[C@H](C)[C@@H](CN(C)Cc2ccc(C(=O)O)cc2)Oc2ccc(NC(=O)NC3CCCCC3)cc2C1=O	none (no result: dFosB act)
O=C(CNC(=O)c1ccccc1)N=Nc1c(O)[nH]c2ccc(Br)cc12	dFosB act 45.8
C[C@H](CO)N1C[C@H](C)[C@@H](CN(C)C)Oc2cc(C#CC3CCCCC3)ccc2S1(=O)=O	none (no result: dFosB act)
Cc1cccn2c(=O)c3cc(C(=O)NCCN4CCOCC4)c(=N)n(Cc4ccc(F)cc4)c3nc12	none
C#CCOCCOCCOCCNc1nc(N2CCN(C(=O)CCCCCCCCCCNC(=O)[C@H](CO)n3cc(CCCSC)nn3)CC2)nc(N2CCN(C(=O)CCCCCCCCCCNC(=O)[C@H](CCCCN)n3cc(CCO)nn3)CC2)n1	RAD52 inh 55
C[C@@H]1CN([C@@H](C)CO)S(=O)(=O)c2ccc(C#CCN(C)C)cc2O[C@H]1CN(C)S(C)(=O)=O	none (no result: dFosB act)
O=C(C[C@H]1C=C[C@@H](NS(=O)(=O)c2ccc(F)cc2)[C@H](CO)O1)NCc1ccc(Cl)c(Cl)c1	none (no result: dFosB act)
Cc1noc(C)c1S(=O)(=O)N(C)C[C@@H]1Oc2ccc(NS(=O)(=O)c3cccs3)cc2CC(=O)N([C@H](C)CO)C[C@@H]1C	none (no result: RAD52 inh, dFosB act)
COc1cccc(-c2nn(C)c3sc(C(=O)NCc4ccco4)cc23)c1	none (no result: MLL AF4-AF9 inh, RAD52 inh, S100A4 inh HTS)
C[C@H]1CN([C@@H](C)CO)C(=O)Cc2cc(N(C)C)ccc2O[C@H]1CN(C)S(=O)(=O)c1ccccc1	none (no result: dFosB act)
CN(C)c1ccc(/C=C/c2cc[n+](C)cc2)cc1	dFosB act 32 (no result: MLL AF4-AF9 inh, RAD52 inh, S100A4 inh HTS, RAD54 inh)
C#CCOCCOCCOCCNc1nc(N2CCN(C(=O)C([C@@H](C)O)n3cc([C@@H](N)CCCCN)nn3)CC2)nc(N2CCN(C(=O)[C@H](CCCCN)n3cc([C@@H](N)CC(N)=O)nn3)CC2)n1 (stereo partly specified)	MLL AF4-AF9 inh 45
COc1ccc(NC(=O)N2CCCCN3[C@H](CO)[C@@H](c4ccc(C5=CCCCC5)cc4)[C@H]3C2)cc1	none (no result: dFosB act)
COc1cccc(NC(=O)N(C)C[C@@H]2Oc3cc(C#Cc4ccc(F)cc4)ccc3S(=O)(=O)N([C@@H](C)CO)C[C@H]2C)c1	none (no result: dFosB act)
CC(C)[N+]1=C2C=CC=CC=C2SC12C([N+](=O)[O-])=CC(=[N+]([O-])[O-])C=C2[N+](=O)[O-] (stereo unspecified)	MLL AF4-AF9 inh 29
O=C(CNC(=O)c1ccc2c(c1)OCO2)N/N=C/c1cc(Br)ccc1O	dFosB act 62
COc1ccc(C#Cc2ccc([C@H]3[C@@H](CO)N4CCCCN(C(=O)Nc5cccc(F)c5)C[C@H]34)cc2)cc1	RAD54 inh 51 (no result: MLL AF4-AF9 inh, RAD52 inh, S100A4 inh HTS, dFosB act)
COCCn1c(=N)c(C(=O)NCCc2ccc(OC)cc2)cc2c(=O)n3cccc(C)c3nc21	none (no result: MLL AF4-AF9 inh, RAD52 inh, S100A4 inh HTS, RAD54 inh)
O=C(C[C@@H]1CC[C@@H](NC(=O)NC2CCCC2)[C@H](CO)O1)NCc1ccc(F)cc1	S100A4 inh HTS 120 (no result: dFosB act)
C[C@H]1CN([C@@H](C)CO)C(=O)c2cc(NC(=O)CCC(F)(F)F)ccc2O[C@@H]1CN(C)S(=O)(=O)c1cn(C)cn1	S100A4 inh HTS 98 (no result: dFosB act)
COc1cc(OC)c2ccc(=O)oc2c1C(CCN1CCCC1)c1ccc2c(c1)OCO2 (stereo unspecified)	none
C[C@@H]1CN([C@@H](C)CO)C(=O)c2cccc(NC(=O)Nc3cccc4ccccc34)c2O[C@H]1CN(C)C(=O)Nc1ccccc1	S100A4 inh HTS 105 (no result: dFosB act)
CN1CCc2cccc3c2[C@@H]1Cc1ccc(O)c(O)c1-3	MLL AF4-AF9 inh 26 (no result: RAD52 inh)
C[C@H]1CN([C@@H](C)CO)C(=O)c2cc(NC(=O)NC3CCCCC3)ccc2O[C@@H]1CN(C)Cc1ccc(C(=O)O)cc1	S100A4 inh HTS 96 (no result: dFosB act)
O=C(CSc1ncnc2c1nnn2Cc1ccc(F)cc1)NCC1CCCO1 (stereo unspecified)	S100A4 inh HTS 73.7
Cc1ccc(-c2csc(NC(=O)C[n+]3cc(-c4ccc(C)cc4)n4c3CCC4)n2)cc1	MLL AF4-AF9 inh inconclusive, dFosB act 37 (no result: RAD54 inh)
O=C(C[C@@H]1C=C[C@H](NC(=O)Nc2ccc(F)cc2)[C@H](CO)O1)NCc1ccccn1	none (no result: dFosB act)
Clc1ccccc1/C=N/N1CCN(Cc2ccccc2)CC1	MLL AF4-AF9 inh 34.2
O=C(C1CCCC1)N1CCCCN2[C@H](CO)[C@@H](c3ccc(C#CC4(O)CCCC4)cc3)[C@H]2C1	S100A4 inh HTS 126 (no result: dFosB act)
O=C(CNC(=O)c1cccs1)N=Nc1c(O)[nH]c2ccc(Br)cc12	none (no result: RAD54 inh)
COc1ccc2c3c(n(C)c2c1)[C@H](CO)NCC31CN(Cc2ccc(-c3ccccn3)cc2)C1	MLL AF4-AF9 inh 47, RAD52 inh 89 (no result: RAD54 inh, dFosB act)
Cc1ccc(CN2C(=O)CCC2C(=O)NCCCN2CCC(C)CC2)cc1 (stereo unspecified)	none (no result: MLL AF4-AF9 inh, RAD52 inh, S100A4 inh HTS, RAD54 inh)
COc1ccc(C(CCN2CCCC(C)C2)c2c(OC)cc(OC)c3c(-c4ccccc4)cc(=O)oc23)cc1 (stereo unspecified)	MLL AF4-AF9 inh 27.3
CN(C)CCCNC(=O)C[C@H]1C[C@H](C(=O)N2CCCCC2)[C@@]2(CCc3ccccc3)c3[nH]c4cc(-c5ccco5)ccc4c3CCN2C1=O	MLL AF4-AF9 inh 53, RAD52 inh 75

Assay outcomes as filed in PubChem BioAssay.
